# Test results reported in ChEMBL document CHEMBL4028901, “Novel Antitubercular 6-Dialkylaminopyrimidine Carboxamides from Phenotypic Whole-Cell High Throughput Screening of a SoftFocus Library: Structure-Activity Relationship and Target Identification Studies” (J Med Chem, 2017).
# pKd: −log10 of the molar value. Activity calls are given as the source filed them. The calls are words filed in the database; no cut-off is given here.
# Columns and labels:
# [1] = tested on: Mycobacterium tuberculosis variant bovis BCG; test: Binding affinity to Mycobacterium bovis BCG Rv3169 using sepharose beads derivatized with 6-((3-aminopropyl)(benzyl)amino)-N-(4-(4-methylpiperazin-1-yl)phenyl)pyrimidine-4-carboxamide by LC-MS/MS based chemoproteomics assay
# Outline: (§1)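 BCG lysate (0.25 mg) pre-incubated with compound or DMSO, then bound to probe-derivatized sepharose beads (0.04 mM) for 1 h at 4 °C. Six compound concentrations used, top 30 μM with 1:4 steps. Includes vehicle duplicates and rebinding duplicates to measure depletion. Bound proteins eluted and quantified by TMT LC-MS/MS. Apparent Kd corrected for depletion by the beads.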
# [2] = tested on: Mycobacterium tuberculosis variant bovis BCG; test: Binding affinity to Mycobacterium bovis BCG Rv3768 using sepharose beads derivatized with 6-((3-aminopropyl)(benzyl)amino)-N-(4-(4-methylpiperazin-1-yl)phenyl)pyrimidine-4-carboxamide by LC-MS/MS based chemoproteomics assay; outline: as §1
# [3] = Binding affinity to Mycobacterium bovis BCG Rv3768; set-up: species or system Mycobacterium tuberculosis variant bovis BCG; conditions: read-out: Kd(app)
# [4] = Binding affinity to Mycobacterium bovis BCG Rv3169; set-up: species or system Mycobacterium tuberculosis variant bovis BCG; conditions: read-out: Kd(app)
# [5] = tested on: Mycobacterium tuberculosis; test: Antibacterial activity against GFP-fused Mycobacterium tuberculosis H37RvMA expressing QcrB mutant grown in 7H9/GLU/ADC medium measured on day 7 and day 14 post inoculation by fluorescence plate reader assay; format: functional
# Outline: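 Mtb::gfp strains (H37RvMa::pMSP12GFP background), two-fold dilutions 20–0.039 µM in 7H9 with Tween-80, glycerol and ADC, or in GAST-Fe pH 6.6, at 5% final DMSO. Cultures grown to OD600 ~0.6 and diluted 1:500 (7H9) or 1:100 (GAST/Fe). […] Data normalised to rifampicin and DMSO controls; MIC90 taken from dose-response curves.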
SMILES,Activity [1],Activity [2],pKd [3],pKd [4],MIC99 [5] [µM]
CN1CCN(c2ccc(NC(=O)c3cc(N(C)Cc4ccc(C(F)(F)F)cc4)ncn3)cc2)CC1,Active,Active,5.42 to 5.68,6.16 to 6.21,–
COc1ccc(NC(=O)c2cc(N(C)Cc3ccccc3)ncn2)cc1,–,–,–,–,20
O=C(Nc1ccccc1)c1ccc(=O)n(Cc2ccc(F)cc2)c1,inactive,inactive,–,–,–
